{"source": "ChEMBL document CHEMBL1275496", "about": "“In vivo pharmacodynamic target investigation for micafungin against Candida albicans and C. glabrata in a neutropenic murine candidiasis model” (Antimicrob Agents Chemother, 2008)", "type_in_all_cases": "functional", "key": {"[1]": {"assay": "Ratio of fAUC in ICR/Swiss neutropenic mouse at static dose of 2.84 mg/kg, ip after 24 hrs to MIC for Candida albicans isolate K1", "settings": "route intraperitoneal"}, "Candida albicans": {"test_system": "Candida albicans", "assay": "Antifungal activity against Candida albicans isolate 98-17 infected in ICR/Swiss neutropenic mouse assessed as dose required for 1-log kill after 24 hrs", "summary_of_the_method": "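Neutropenic mice (cyclophosphamide sc 150 mg/kg day −4, 100 mg/kg day −1 and +2) infected iv by tail vein 2 h before therapy. Micafungin given ip every 24 h for 4 days at six fourfold-spaced dose levels, 0.078–80 mg/kg/24 h, 3 mice per group. Kidney CFU read at 96 h. Hill-model fit; dose giving 1 log10 below start-of-therapy burden.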"}, "[2]": {"assay": "Ratio of AUC in ICR/Swiss neutropenic mouse at 1-Log kill dose of 2.36 mg/kg, ip after 24 hrs to MIC for Candida albicans isolate 580", "settings": "route intraperitoneal"}, "[3]": {"assay": "Ratio of fAUC in ICR/Swiss neutropenic mouse at static dose of 1.34 mg/kg, ip after 24 hrs to MIC for Candida glabrata isolate 513", "settings": "route intraperitoneal"}, "Nakaseomyces glabratus [4]": {"test_system": "Nakaseomyces glabratus", "assay": "Antifungal activity against Candida glabrata isolate 5376 by CLSI method", "summary_of_the_method": "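Broth microdilution MIC per CLSI M27-A2. Two endpoints were read against the drug-free control well: partial inhibition (M1, CLSI recommended) and complete inhibition (M2). Tests were run in duplicate on four separate occasions, and the value is the mean.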"}, "[5]": {"assay": "Ratio of fAUC in ICR/Swiss neutropenic mouse at static dose of 2.53 mg/kg, ip after 24 hrs to MIC for Candida albicans isolate 98-17", "settings": "route intraperitoneal"}, "Nakaseomyces glabratus [6]": {"test_system": "Nakaseomyces glabratus", "assay": "Antifungal activity against Candida glabrata isolate 34341 by CLSI method", "summary_of_the_method": "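Broth microdilution per CLSI M27-A2. The MIC was read at partial inhibition (M1) and at complete inhibition (M2) against the drug-free control. Done in duplicate on four separate occasions and reported as the mean.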"}, "[7]": {"assay": "Ratio of AUC in ICR/Swiss neutropenic mouse at static dose of 1.98 mg/kg, ip after 24 hrs to MIC for Candida albicans isolate 580", "settings": "route intraperitoneal"}}, "note": "*1 amine or outer side, *2 acyl side, *3 side chain or, on linkers, in order; H or OH if unused. Where a SMILES comes first, the peptide text is derived from it. Bridges are numbered along the chain shown (N, C = ends). [ ]: non-standard residue; d: D form. The star is where a group is joined. hTyr(3S-OH,4S-OH,3'-OSO3H) = N[C@H](C(=O)O)[C@H](O)[C@@H](O)c1ccc(O)c(OS(=O)(=O)O)c1; Orn(4R-OH,5R-OH) = O=C([C@H](C[C@@H](O)[C@@H](O)N[*:3])N[*:1])[*:2]; Pro(3S-OH,4S-Me) = C[C@H]1CN[C@H](C(=O)O)[C@H]1O; X1 = CCCCCOc1ccc(-c2cc(-c3ccc(C(=O)*)cc3)no2)cc1; Gln(3R-OH) = NC(=O)C[C@@H](O)[C@H](N)C(=O)O; Hyp = O=C(O)[C@@H]1C[C@@H](O)CN1", "data": [{"smiles": "CCCCCOc1ccc(-c2cc(-c3ccc(C(=O)N[C@H]4C[C@@H](O)[C@@H](O)NC(=O)[C@@H]5[C@@H](O)[C@@H](C)CN5C(=O)[C@H]([C@H](O)CC(N)=O)NC(=O)[C@H]([C@H](O)[C@@H](O)c5ccc(O)c(OS(=O)(=O)O)c5)NC(=O)[C@@H]5C[C@@H](O)CN5C(=O)[C@H]([C@@H](C)O)NC4=O)cc3)no2)cc1", "note": "[MICAFUNGIN] (X1-[Orn(4R-OH,5R-OH)]T[Hyp][hTyr(3S-OH,4S-OH,3'-OSO3H)][Gln(3R-OH)][Pro(3S-OH,4S-Me)]; lactam 1-C)", "values": [{"measurement": "fAUC/MIC", "setting": "[1]", "result": 13}, {"measurement": "Activity", "setting": "Candida albicans", "result": 4.6, "unit": "mg/kg"}, {"measurement": "RatioAUC/MIC", "setting": "[2]", "result": 1686}, {"measurement": "fAUC/MIC", "setting": "[3]", "result": 6.2}, {"measurement": "MIC", "setting": "Nakaseomyces glabratus [4]", "result": 0.016, "unit": "µg/mL"}, {"measurement": "MIC50", "setting": "Nakaseomyces glabratus [4]", "result": 0.008, "unit": "µg/mL"}, {"measurement": "fAUC/MIC", "setting": "[5]", "result": 5.9}, {"measurement": "MIC", "setting": "Nakaseomyces glabratus [6]", "result": 0.12, "unit": "µg/mL"}, {"measurement": "MIC50", "setting": "Nakaseomyces glabratus [6]", "result": 0.06, "unit": "µg/mL"}, {"measurement": "RatioAUC/MIC", "setting": "[7]", "result": 7857}]}]}
